What was measured:
Cannabinoid receptor 2 [1] = target: T1, Cannabinoid receptor 2 (Homo sapiens, UniProt P34972); assay: Agonist activity at human recombinant CB2 receptor expressed in Sf9 cells by GTP-europium binding assay
Summary of the method: (§1)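 Membranes were from Sf9 insect cells cotransfected with CB1 or CB2 plus Gαi3 (Bmax 1.7 pmol/mL). Compound (0.01 nM–10 µM, 1% DMSO final) was added to buffer with Hepes, BSA, 10 mM MgCl2, 150 mM NaCl, 5 µM GDP, 10 nM GTP-europium, saponin and membranes (CB1 4.5 µg/well, CB2 14 µg/well). 100% efficacy was set by 3 µM reference agonist.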

Cannabinoid receptor 1 [2] = target: T2, Cannabinoid receptor 1 (Homo sapiens, UniProt P21554); assay: Agonist activity at human CB1 receptor expressed in Sf9 cells by GTP-europium binding assay; summary of the method: as §1
Cannabinoid receptor 2 [3] = target: T1, Cannabinoid receptor 2; assay: Agonist activity at human recombinant CB2 receptor expressed in Sf9 cells by GTP-europium binding assay relative to CP-55940
Summary of the method: as §1, with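 “µg/well). Incubation was 45 min at room temperature, then filtration and washing, with fluorescence read at 615 nm.” for “µg/well).”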

Cannabinoid receptor 1 [4] = target: T2, Cannabinoid receptor 1; assay: Agonist activity at human recombinant CB1 receptor expressed in CHO-K1 cells assessed as inhibition of forskolin-stimulated intracellular cAMP level; format: functional, cell-based
Summary of the method: (§2)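 CHO-K1 cells stably expressing human or rat CB1 or CB2 were used. Compounds were diluted from DMSO into HBSS/HEPES/BSA buffer containing 60 µM forskolin, then combined with 5000 cells/well plus Alexa647 anti-cAMP antibody, 1 h at room temperature. A biotinylated-cAMP detection mix was added for another 1 h.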

Cannabinoid receptor 2 [5] = target: T1, Cannabinoid receptor 2; assay: Agonist activity at human recombinant CB2 receptor expressed in CHO-K1 cells assessed as inhibition of forskolin-stimulated intracellular cAMP level; format: functional, cell-based; summary of the method: as §2
Cannabinoid receptor 1 [6] = target: T2, Cannabinoid receptor 1; assay: Agonist activity at human recombinant CB1 receptor expressed in Sf9 cells by GTP-europium binding assay relative to CP-55940
Summary of the method: as §1, with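 “µg/well). Incubation was 45 min at room temperature, then filtration and washing, with fluorescence read at 615 nm.” for “µg/well).”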

[7] = target: Cannabinoid receptor 1 (Rattus norvegicus) (UniProt P20272); assay: Agonist activity at rat recombinant CB1 receptor expressed in CHO-K1 cells assessed as inhibition of forskolin-stimulated intracellular cAMP level relative to CP-55940; format: functional, cell-based
Summary of the method: as §2, with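 “h. Emission at 665 nm gave concentration-response curves and EC50; Emax is expressed as a percentage of the reference agonist maximum.” for “h.”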

Cannabinoid receptor 2 [8] = target: T3, Cannabinoid receptor 2 (Rattus norvegicus, UniProt Q9QZN9); assay: Agonist activity at rat recombinant CB2 receptor expressed in CHO-K1 cells assessed as inhibition of forskolin-stimulated intracellular cAMP level; format: functional, cell-based
T3 sequence (Q9QZN9 whole entry): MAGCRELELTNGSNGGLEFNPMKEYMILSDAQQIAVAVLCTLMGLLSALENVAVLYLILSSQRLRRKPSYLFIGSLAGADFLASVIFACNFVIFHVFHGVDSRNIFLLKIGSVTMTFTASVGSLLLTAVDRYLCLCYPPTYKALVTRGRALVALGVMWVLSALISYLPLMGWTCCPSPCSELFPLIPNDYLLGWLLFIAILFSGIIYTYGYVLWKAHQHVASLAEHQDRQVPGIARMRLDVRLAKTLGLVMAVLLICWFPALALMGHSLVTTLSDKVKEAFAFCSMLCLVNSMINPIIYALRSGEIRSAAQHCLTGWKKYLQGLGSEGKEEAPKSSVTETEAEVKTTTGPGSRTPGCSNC
Summary of the method: as §2, with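 “h. Emission at 665 nm gave concentration-response curves and EC50; Emax is expressed as a percentage of the reference agonist maximum.” for “h.”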

[9] = target: T4, Cannabinoid receptor 2 (Rattus norvegicus) (UniProt Q9QZN9); assay: Agonist activity at rat recombinant CB2 receptor expressed in CHO-K1 cells assessed as inhibition of forskolin-stimulated intracellular cAMP level relative to CP-55940; format: functional, cell-based
T4 sequence (whole entry): T3 sequence (Q9QZN9 whole entry)
Summary of the method: as §2, with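 “h. Emission at 665 nm gave concentration-response curves and EC50; Emax is expressed as a percentage of the reference agonist maximum.” for “h.”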

Cannabinoid receptor 1 [10] = target: Cannabinoid receptor 1 (Rattus norvegicus, UniProt P20272); assay: Agonist activity at rat recombinant CB1 receptor expressed in CHO-K1 cells assessed as inhibition of forskolin-stimulated intracellular cAMP level; format: functional, cell-based; summary of the method: as §2
Cannabinoid receptor 2 [11] = target: T1, Cannabinoid receptor 2; assay: Agonist activity at human recombinant CB2 receptor expressed in CHO-K1 cells assessed as inhibition of forskolin-stimulated intracellular cAMP level relative to CP-55940; format: functional, cell-based
Summary of the method: as §2, with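 “h. Emission at 665 nm gave concentration-response curves and EC50; Emax is expressed as a percentage of the reference agonist maximum.” for “h.”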

Cannabinoid receptor 1 [12] = target: T2, Cannabinoid receptor 1; assay: Agonist activity at human recombinant CB1 receptor expressed in CHO-K1 cells assessed as inhibition of forskolin-stimulated intracellular cAMP level relative to CP-55940; format: functional, cell-based
Summary of the method: as §2, with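 “h. Emission at 665 nm gave concentration-response curves and EC50; Emax is expressed as a percentage of the reference agonist maximum.” for “h.”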

T2 sequence (P21554 whole entry): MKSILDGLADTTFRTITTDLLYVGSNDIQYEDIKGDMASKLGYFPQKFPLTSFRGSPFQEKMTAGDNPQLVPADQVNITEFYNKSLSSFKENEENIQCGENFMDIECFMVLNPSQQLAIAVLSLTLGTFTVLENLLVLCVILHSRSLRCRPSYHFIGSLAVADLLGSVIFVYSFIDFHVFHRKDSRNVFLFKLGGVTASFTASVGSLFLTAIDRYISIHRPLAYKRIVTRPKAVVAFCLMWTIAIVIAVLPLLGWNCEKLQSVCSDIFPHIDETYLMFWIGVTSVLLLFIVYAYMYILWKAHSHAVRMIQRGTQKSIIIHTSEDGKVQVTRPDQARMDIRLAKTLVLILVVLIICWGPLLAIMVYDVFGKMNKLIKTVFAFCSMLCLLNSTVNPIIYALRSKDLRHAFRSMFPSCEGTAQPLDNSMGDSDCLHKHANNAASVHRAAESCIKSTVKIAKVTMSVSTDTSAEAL
T1 sequence (P34972 whole entry): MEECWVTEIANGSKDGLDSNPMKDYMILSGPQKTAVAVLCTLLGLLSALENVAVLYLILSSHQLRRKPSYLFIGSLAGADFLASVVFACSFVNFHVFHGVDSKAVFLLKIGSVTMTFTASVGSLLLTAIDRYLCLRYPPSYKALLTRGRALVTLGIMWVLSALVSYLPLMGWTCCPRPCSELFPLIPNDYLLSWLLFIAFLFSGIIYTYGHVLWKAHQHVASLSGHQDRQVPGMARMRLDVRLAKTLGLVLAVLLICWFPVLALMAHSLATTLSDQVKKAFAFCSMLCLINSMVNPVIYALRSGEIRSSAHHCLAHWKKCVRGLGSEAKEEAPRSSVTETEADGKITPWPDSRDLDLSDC
Cannabinoid receptor 1 (Rattus norvegicus), sequence (P20272 whole entry): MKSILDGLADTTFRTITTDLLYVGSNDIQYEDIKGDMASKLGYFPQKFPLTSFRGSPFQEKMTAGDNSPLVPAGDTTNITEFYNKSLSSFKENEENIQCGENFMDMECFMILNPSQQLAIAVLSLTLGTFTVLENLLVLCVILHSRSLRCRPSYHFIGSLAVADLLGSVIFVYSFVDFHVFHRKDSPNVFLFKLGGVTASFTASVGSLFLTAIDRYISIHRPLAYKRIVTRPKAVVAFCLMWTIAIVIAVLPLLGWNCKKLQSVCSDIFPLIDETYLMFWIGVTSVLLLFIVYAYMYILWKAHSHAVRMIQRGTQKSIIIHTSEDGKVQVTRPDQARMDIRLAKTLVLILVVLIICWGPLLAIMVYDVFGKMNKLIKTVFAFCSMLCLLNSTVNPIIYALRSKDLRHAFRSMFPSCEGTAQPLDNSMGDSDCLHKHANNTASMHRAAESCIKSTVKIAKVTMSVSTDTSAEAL
Cannabinoid receptor 1 (Rattus norvegicus, UniProt P20272), sequence (P20272 whole entry): as above

| Compound | EC50 (Cannabinoid receptor 2 [1]) [nM] | EC50 (Cannabinoid receptor 1 [2]) [nM] | Emax (Cannabinoid receptor 2 [3]) [%] | EC50 (Cannabinoid receptor 1 [4]) [nM] | EC50 (Cannabinoid receptor 2 [5]) [nM] | Emax (Cannabinoid receptor 1 [6]) [%] | Emax [7] [%] | EC50 (Cannabinoid receptor 2 [8]) [nM] | Emax [9] [%] | EC50 (Cannabinoid receptor 1 [10]) [nM] | Emax (Cannabinoid receptor 2 [11]) [%] | Emax (Cannabinoid receptor 1 [12]) [%] |
| --- | --- | --- | --- | --- | --- | --- | --- | --- | --- | --- | --- | --- |
| CCn1c2ccccc2c2cc(NC(=O)CCn3cc(-c4ccccc4F)nn3)ccc21 | 470 | > 10000 | 15 |  |  |  |  |  |  |  |  |  |
| CCn1c2ccccc2c2cc(NC(=O)CCc3nc(-c4ccc(F)cc4C)no3)ccc21 | 0.089 | 1400 | 120 | > 1000 | 0.47 | 24 | 81 | 0.27 | 110 | 280 | 100 |  |
| CC(C)(C)c1ncc(OCCCc2nc(-c3ccc(F)cc3Cl)no2)cn1 | 4.9 | 610 | 110 | 1500 | 24 | 99 | 86 | 16 | 100 | 540 | 91 | 63 |
| O=C(CCc1nc(-c2ccc(F)cc2Cl)no1)Nc1ccc(C(F)(F)F)cc1 | 75 | > 10000 | 120 | > 1000 | 38 |  |  | 58 | 90 | > 1000 | 94 |  |
| Fc1ccc(-c2noc(CCCOc3cnc4ccc(Cl)cc4c3)n2)c(Cl)c1 | 7.2 | 1100 | 110 | 990 | 3.6 | 92 | 98 | 5.1 | 99 | 83 | 99 | 48 |
| CCn1c2ccccc2c2cc(NC(=O)CCc3nc(-c4ccc(F)cc4)no3)ccc21 | 9.8 | 1200 | 95 | 330 | 4.8 | 55 | 65 | 3.2 | 90 | 650 | 95 | 24 |
| CCn1c2ccccc2c2cc(NC(=O)CCc3nc(-c4ccccc4Cl)no3)ccc21 | 6 | > 10000 | 100 |  |  |  |  |  |  |  |  |  |
| O=C(CCc1nc(-c2ccc(F)cc2Cl)no1)Nc1ccc(C(F)(F)F)c(Cl)c1 | 62 | > 10000 | 120 | > 1000 | 25 |  |  | 79 | 100 | > 1000 | 97 |  |
| CC(C)c1ccc(NC(=O)CCc2nc(-c3ccc(F)cc3Cl)no2)cc1 | 10 | 2000 | 130 |  |  | 23 |  |  |  |  |  |  |
| CCn1c2ccccc2c2cc(NC(=O)CCc3nc(-c4ccccc4)no3)ccc21 | 150 |  | 100 |  |  |  |  |  |  |  |  |  |
| CCn1c2ccccc2c2cc(NC(=O)CCc3nc(-c4ccncc4C#N)no3)ccc21 | 3.8 | > 10000 | 110 | > 1000 | > 2.6 |  |  | 1.3 | 110 | > 1000 | 100 |  |
| CCCCCCC(C)(C)c1ccc([C@@H]2C[C@H](O)CC[C@H]2CCCO)c(O)c1 [CP-55940] |  |  |  |  |  |  |  | 0.34 |  |  |  |  |
| N#Cc1cc(NCCCc2nc(-c3ccc(F)cc3Cl)no2)cnc1OCC(F)(F)F | 31 | 1300 | 110 | > 1000 | 360 | 24 |  | 130 | 85 | > 1000 | 87 |  |
| CCn1c2ccccc2c2cc(NC(=O)CCc3nc(-c4ccccc4C(C)C)no3)ccc21 | 670 | > 10000 | 88 |  |  |  |  |  |  |  |  |  |

From ChEMBL document CHEMBL1156631 (J Med Chem, 2008)
